Measured values from ChEMBL document CHEMBL1123998, “Radioiodinated benzodiazepines: agents for mapping glial tumors” (J Med Chem, 1988).

Key:
Rattus norvegicus [1] = organism: Rattus norvegicus; test: Radioligand binding in heart tissue after 6 hr; assay type: functional
In short: (§1)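 Male Sprague-Dawley rats (160–265 g) under light ether received 16–19 μCi ¹²⁵I-ligand in 0.20–0.25 mL 15:85 EtOH/PBS pH 6.0 via the femoral vein. They were decapitated at 5 min, 30 min, 2, 6 or 24 h, and tissues were weighed and gamma-counted. Results are % injected dose/g wet tissue, normalized to a 200-g rat; N = 5 per time point.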

[2] = target: Translocator protein (Rattus norvegicus) (UniProt P16257); test: Reduced radioligand binding following 30 min intravenous 10 mg/kg PK11195 in brain tissue; assay type: functional, organism-based; parameters: dose 10 mg/kg
Rattus norvegicus [3] = organism: Rattus norvegicus; test: Radioligand binding in blood after 2 hr; assay type: functional; in short: as §1
Rattus norvegicus [4] = organism: Rattus norvegicus; test: Radioligand binding in kidney tissue after 2 hr; assay type: functional; in short: as §1
Rattus norvegicus [5] = organism: Rattus norvegicus; test: Radioligand binding in thyroid tissue after 24 hr r; assay type: functional, Thyroid gland; in short: as §1
Rattus norvegicus [6] = organism: Rattus norvegicus; test: Radioligand binding in kidney tissue after 30 min; assay type: functional; in short: as §1
Translocator protein = Translocator protein (Rattus norvegicus, UniProt P16257); test: Binding affinity for peripheral benzodiazepine receptor of rat kidney
Rattus norvegicus [7] = organism: Rattus norvegicus; test: Radioligand binding in adrenal tissue after 2 hr; assay type: functional; in short: as §1
Rattus norvegicus [8] = organism: Rattus norvegicus; test: Radioligand binding in kidney tissue after 5 min; assay type: functional; in short: as §1
Rattus norvegicus [9] = organism: Rattus norvegicus; test: Radioligand binding in blood after 5 min; assay type: functional; in short: as §1
Rattus norvegicus [10] = organism: Rattus norvegicus; test: Radioligand binding in blood after 30 min; assay type: functional; in short: as §1
Rattus norvegicus [11] = organism: Rattus norvegicus; test: Radioligand binding in adrenal tissue after 6 hr; assay type: functional; in short: as §1
Rattus norvegicus [12] = organism: Rattus norvegicus; test: (§2) Radioligand binding in brain tissue after 24 hr r; assay type: functional; in short: as §1
Rattus norvegicus [13] = organism: Rattus norvegicus; test: Radioligand binding in thyroid tissue after 2 hr; assay type: functional, Thyroid gland; in short: as §1
Rattus norvegicus [14] = organism: Rattus norvegicus; test: Radioligand binding in brain tissue after 2 hr; assay type: functional; in short: as §1
Rattus norvegicus [15] = organism: Rattus norvegicus; test: Radioligand binding in kidney tissue after 24 hr r; assay type: functional; in short: as §1
Rattus norvegicus [16] = organism: Rattus norvegicus; test: as §2; assay type: functional; in short: as §1; remark: listed apart in the source
Rattus norvegicus [17] = organism: Rattus norvegicus; test: Radioligand binding in blood after 24 hr r; assay type: functional; in short: as §1
Rattus norvegicus [18] = organism: Rattus norvegicus; test: Radioligand binding in thyroid tissue after 6 hr; assay type: functional, Thyroid gland; in short: as §1
Rattus norvegicus [19] = organism: Rattus norvegicus; test: Radioligand binding in brain tissue after 5 min; assay type: functional; in short: as §1
Rattus norvegicus [20] = organism: Rattus norvegicus; test: Radioligand binding in adrenal gland after 30 min; assay type: functional; in short: as §1
Rattus norvegicus [21] = organism: Rattus norvegicus; test: Radioligand binding in heart tissue after 2 hr; assay type: functional; in short: as §1
Rattus norvegicus [22] = organism: Rattus norvegicus; test: Radioligand binding in kidney tissue after 6 hr; assay type: functional; in short: as §1
Rattus norvegicus [23] = organism: Rattus norvegicus; test: Radioligand binding in thyroid tissue after 2 hr in rats given oral KI solution; assay type: functional, Thyroid gland
Rattus norvegicus [24] = organism: Rattus norvegicus; test: Radioligand binding in adrenal gland after 5 min; assay type: functional; in short: as §1
[25] = target: Translocator protein (Rattus norvegicus) (UniProt P16257); test: Reduced radioligand binding following 30 min intravenous 10 mg/kg PK11195 in adrenal tissue; assay type: functional, organism-based; parameters: dose 10 mg/kg; details: at 10 mg/kg
[26] = target: GABA-A receptor; anion channel; test: Binding affinity for GABA-A benzodiazepine receptor of rat brain
In short: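 Frozen rat brain (central receptor) and kidney (peripheral site) sections, 20 μm, were prewashed 3 × 5 min in 50 mM Tris pH 7.4 at 0 °C. They were incubated 90 min with 5 nM [³H]flunitrazepam plus graded competitor, with 1 μM PK 11195 defining nonspecific binding. Film autoradiography (10 days, ¹⁴C standards) was read by densitometry. Ki = IC50/(1+[L]/Kd), Kd 40 nM; N = 3.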

Rattus norvegicus [27] = organism: Rattus norvegicus; test: Radioligand binding in heart tissue after 5 min; assay type: functional; in short: as §1
[28] = target: Translocator protein (Rattus norvegicus) (UniProt P16257); test: Reduced radioligand binding following 30 min intravenous 10 mg/kg PK11195 in lung tissue; assay type: functional, organism-based; parameters: dose 10 mg/kg
Rattus norvegicus [29] = organism: Rattus norvegicus; test: Radioligand binding in heart tissue after 24 hr r; assay type: functional; in short: as §1
[30] = target: Translocator protein (Rattus norvegicus) (UniProt P16257); test: Reduced radioligand binding following 30 min intravenous 10 mg/kg PK11195 in submaxillary gland; assay type: functional, organism-based; parameters: dose 10 mg/kg
Rattus norvegicus [31] = organism: Rattus norvegicus; test: Radioligand binding in thyroid tissue after 5 min; assay type: functional, Thyroid gland; in short: as §1
Rattus norvegicus [32] = organism: Rattus norvegicus; test: Radioligand binding in adrenal tissue after 24 hr r; assay type: functional; in short: as §1
[33] = target: Translocator protein (Rattus norvegicus) (UniProt P16257); test: Reduced radioligand binding following 30 min intravenous 10 mg/kg PK11195 in kidney tissue; assay type: functional, organism-based; parameters: dose 10 mg/kg
[34] = target: Translocator protein (Rattus norvegicus) (UniProt P16257); test: Reduced radioligand binding following 30 min intravenous 10 mg/kg PK11195 in heart tissue; assay type: functional, organism-based; parameters: dose 10 mg/kg
Rattus norvegicus [35] = organism: Rattus norvegicus; test: Radioligand binding in brain tissue after 30 min; assay type: functional; in short: as §1
Rattus norvegicus [36] = organism: Rattus norvegicus; test: Radioligand binding in thyroid tissue after 30 min; assay type: functional, Thyroid gland; in short: as §1
[37] = target: Translocator protein (Rattus norvegicus) (UniProt P16257); test: Reduced radioligand binding following 30 min intravenous 10 mg/kg PK11195 in blood; assay type: functional, organism-based; parameters: dose 10 mg/kg
Rattus norvegicus [38] = organism: Rattus norvegicus; test: Radioligand binding in blood after 6 hr; assay type: functional; in short: as §1
Rattus norvegicus [39] = organism: Rattus norvegicus; test: Radioligand binding in heart tissue after 30 min; assay type: functional; in short: as §1
[40] = target: Translocator protein (Rattus norvegicus) (UniProt P16257); test: Reduced radioligand binding following 30 min intravenous 10 mg/kg PK11195 in adrenal gland; assay type: functional, organism-based; parameters: dose 10 mg/kg

Sequence of Translocator protein (Rattus norvegicus) (P16257 whole entry, looked up): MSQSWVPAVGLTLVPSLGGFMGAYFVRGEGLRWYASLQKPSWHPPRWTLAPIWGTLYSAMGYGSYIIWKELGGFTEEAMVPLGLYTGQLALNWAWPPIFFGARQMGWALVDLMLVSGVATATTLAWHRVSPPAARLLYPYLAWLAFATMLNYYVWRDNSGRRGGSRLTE
Sequence of Translocator protein (P16257 whole entry, looked up): as above

SMILES: CN1C(=O)CN=C(c2ccc(I)cc2)c2cc(Cl)ccc21
- Activity (Rattus norvegicus [1]): 0.19
- Distribution [2]: 0.69
- Activity (Rattus norvegicus [3]): 0.1
- Activity (Rattus norvegicus [4]): 0.51
- Activity (Rattus norvegicus [5]): 10.85
- Activity (Rattus norvegicus [6]): 1.05
- Ki (Translocator protein): 13.6 nM
- Activity (Rattus norvegicus [7]): 2.38
- Activity (Rattus norvegicus [8]): 1.78
- Activity (Rattus norvegicus [9]): 0.22
- Activity (Rattus norvegicus [10]): 0.11
- Activity (Rattus norvegicus [11]): 0.6
- Activity (Rattus norvegicus [12]): 0.01
- Activity (Rattus norvegicus [13]): 4.26
- Activity (Rattus norvegicus [14]): 0.35
- Activity (Rattus norvegicus [15]): 0.03
- Activity (Rattus norvegicus [16]): 0.14
- Activity (Rattus norvegicus [17]): 0.01
- Activity (Rattus norvegicus [18]): 11.85
- Activity (Rattus norvegicus [19]): 1
- Activity (Rattus norvegicus [20]): 7.85
- Activity (Rattus norvegicus [21]): 0.5
- Activity (Rattus norvegicus [22]): 0.21
- Activity (Rattus norvegicus [23]): 0.49
- Activity (Rattus norvegicus [24]): 7.1
- Change [25]: -75%
- Ki [26]: > 1000 nM
- Activity (Rattus norvegicus [27]): 2.18
- Distribution [28]: 0.58
- Change ([28]; at 10 mg/kg): -46%
- Activity (Rattus norvegicus [29]): 0.02
- Distribution [30]: 0.74
- Change ([30]; at 10 mg/kg): -49%
- Activity (Rattus norvegicus [31]): 3.27
- Activity (Rattus norvegicus [32]): 0.05
- Distribution [33]: 0.74
- Change ([33]; at 10 mg/kg): -35%
- Distribution [34]: 0.76
- Change ([34]; at 10 mg/kg): -34%
- Activity (Rattus norvegicus [35]): 0.6
- Activity (Rattus norvegicus [36]): 2.25
- Distribution [37]: 0.16
- Activity (Rattus norvegicus [38]): 0.05
- Activity (Rattus norvegicus [39]): 1.13
- Distribution [40]: 1.74

SMILES: CN1C(=O)CN=C(c2ccc(Cl)cc2)c2cc(I)ccc21
- Activity (Rattus norvegicus [1]): 0.57
- Activity (Rattus norvegicus [3]): 0.12
- Activity (Rattus norvegicus [4]): 0.58
- Activity (Rattus norvegicus [5]): 17.2
- Activity (Rattus norvegicus [6]): 0.74
- Ki (Translocator protein): 13.3 nM
- Activity (Rattus norvegicus [7]): 1.84
- Activity (Rattus norvegicus [8]): 1.1
- Activity (Rattus norvegicus [9]): 0.2
- Activity (Rattus norvegicus [10]): 0.15
- Activity (Rattus norvegicus [11]): 1.3
- Activity (Rattus norvegicus [12]): 0.21
- Activity (Rattus norvegicus [13]): 5.57
- Activity (Rattus norvegicus [14]): 0.41
- Activity (Rattus norvegicus [15]): 0.25
- Activity (Rattus norvegicus [16]): 0.46
- Activity (Rattus norvegicus [17]): 0.05
- Activity (Rattus norvegicus [18]): 17.28
- Activity (Rattus norvegicus [19]): 0.75
- Activity (Rattus norvegicus [20]): 3.63
- Activity (Rattus norvegicus [21]): 0.63
- Activity (Rattus norvegicus [22]): 0.59
- Activity (Rattus norvegicus [24]): 4.85
- Ki [26]: > 1000 nM
- Activity (Rattus norvegicus [27]): 1.15
- Activity (Rattus norvegicus [29]): 0.25
- Activity (Rattus norvegicus [31]): 1.5
- Activity (Rattus norvegicus [32]): 0.42
- Activity (Rattus norvegicus [35]): 0.46
- Activity (Rattus norvegicus [36]): 4.42
- Activity (Rattus norvegicus [38]): 0.12
- Activity (Rattus norvegicus [39]): 0.77

SMILES: CN1C(=O)CN=C(c2ccc(Cl)cc2)c2cc(Cl)ccc21 [RO-54864]
- Ki [26]: > 1000 nM
